T cruzi repl: blocks replication of Trypanosoma cruzi; AID 1885; inhibition, % (concentration not given with the values); T. cruzi beta-gal in NIH3T3, luminescence, 90 h; 300,000 compounds, 1.4% hits;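 active = mean inhibition across valid replicates above about 55%, limit read from the data; inconclusive = mean below that limit but half or more replicates reach it; inactive = mean below it, under half of replicates reach it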;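 note: signal also drops with host cell toxicity which is not excluded here; 0% = plate median of DMSO wells and 100% = zero luminescence signal; higher percent means less beta-gal luminescence so fewer parasites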
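Assay system: NIH/3T3 host cells with β-galactosidase reporter T. cruzi; input: 5,000 host fibroblasts per well; compound: single 50 nL compound addition per well in DMSO; timing: ≥90 h infection period, 3 h prior cell attachment; measured by: GalScreen β-gal luminescence, detergent lysis, 60 min; evaluation: percent inhibition of parasite-derived β-gal signal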
HIF act: HIF pathway transcriptional activation | 300,000 compounds, 0.32% hits | AID 1910 | activation, % at 7.5 µM (by protocol) | U2OS HRE-luciferase reporter, luminescence; normalized: DMSO 0%, desferrioxamine 100%;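 active = mean activation of at least 10% of the iron chelator positive control signal, with at least half of replicates also reaching 10%; inconclusive = mean and replicate majority disagree about reaching 10%; inactive = mean and most replicates under 10%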
Yeast superoxide: yeast age-related superoxide inhibition as caloric restriction mimetic; S. cerevisiae aged cells, superoxide DHE fluorescence; active compounds read low; superoxide response (% of plate mean), % at 10 µM; 330,000 compounds, 0.18% hits;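 active = superoxide response under a set limit, about three screen SD below normal, cut at about 65% in these data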;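 note: yeast aged for seven days with compound at 30 °C before DHE staining; 100% = average MFI of all compound-treated wells on the plate with controls excluded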
NRP1-CendR mod: NRP-1/CendR interaction modulation; O14786; FAM-RPARPAR peptide binding to NRP-1, fluorescence polarization; 360,000 compounds, 0.85% hits; inhibition, % at 25 µM; AID 602438;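 active = inhibition or corrected inhibition above about 18%, plus a signal ratio from 0.5 to 1.5, limit read from the data, passing the limit was not always enough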
Target sequence (O14786 whole entry, looked up): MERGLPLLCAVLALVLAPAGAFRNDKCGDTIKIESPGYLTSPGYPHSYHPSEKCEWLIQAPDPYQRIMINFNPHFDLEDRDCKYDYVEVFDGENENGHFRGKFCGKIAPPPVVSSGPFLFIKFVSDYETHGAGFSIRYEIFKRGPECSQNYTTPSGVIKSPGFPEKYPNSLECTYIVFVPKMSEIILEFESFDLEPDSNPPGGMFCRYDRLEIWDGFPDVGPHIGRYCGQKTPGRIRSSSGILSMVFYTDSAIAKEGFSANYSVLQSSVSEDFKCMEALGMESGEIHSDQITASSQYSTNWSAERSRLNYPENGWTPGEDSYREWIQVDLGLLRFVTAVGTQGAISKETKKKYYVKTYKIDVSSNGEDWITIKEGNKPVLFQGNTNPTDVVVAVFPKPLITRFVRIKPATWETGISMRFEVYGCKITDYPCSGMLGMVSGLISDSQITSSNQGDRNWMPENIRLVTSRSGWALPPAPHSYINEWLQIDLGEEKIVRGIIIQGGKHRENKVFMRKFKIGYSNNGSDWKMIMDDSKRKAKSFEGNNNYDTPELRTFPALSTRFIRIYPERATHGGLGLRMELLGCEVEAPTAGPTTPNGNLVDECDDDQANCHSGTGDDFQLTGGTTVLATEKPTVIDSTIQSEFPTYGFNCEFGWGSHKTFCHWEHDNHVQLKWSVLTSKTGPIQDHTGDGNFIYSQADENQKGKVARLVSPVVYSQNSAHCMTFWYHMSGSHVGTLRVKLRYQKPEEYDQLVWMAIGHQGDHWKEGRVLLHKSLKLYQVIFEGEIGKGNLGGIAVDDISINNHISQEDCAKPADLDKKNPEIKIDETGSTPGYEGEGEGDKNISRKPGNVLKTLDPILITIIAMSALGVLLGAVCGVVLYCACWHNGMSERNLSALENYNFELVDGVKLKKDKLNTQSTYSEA
V-ATPase pH: yeast V-ATPase proton transport regulation by pHLuorin | 350,000 compounds, 0.37% hits | S. cerevisiae, pHLuorin cytosolic pH fluorescence | AID 504577 | response, % at 10 µM; in the data active = response mostly above about 7.3%, no sharp cut-off; inactive = mostly below about 5.4%; note: actives read high
AI-2 QS mod: modulates the Vibrio harveyi AI-2 quorum sensing system; activity change, % at 7.5 µM; AID 2094; 300,000 compounds, 0.4% hits; Vibrio harveyi JMH597 AI-2 luminescence/OD600 ratio, 9 h; active compounds read low; strain lacks LuxN and CqsS sensors; 0 = neutral-control median; in the data active = activity change below about -75%, passing the limit was not always enough; inconclusive = no clear call, values can overlap the other calls;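 note: luminescence divided by OD600 gain over 9 h not by final OD600 alone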
* marks the source's active call; other numbers are inactive results; ? = inconclusive; . = not tested or not shown. In the library only some 3% were active in any assay of this set; here they are far more common.

SMILES	T cruzi repl	HIF act	Yeast superoxide	NRP1-CendR mod	V-ATPase pH	AI-2 QS mod
O=C(Nc1ccc(Oc2ccccc2)nc1)C1CCN(Cc2cccc(F)c2)CC1	24.5	0.2	98.0	27.3*	-0.2	27.7
Cc1ccc(CN2CCS(=O)(=O)CC2)cc1	-23.0	0.7	100.0	27.3*	1.9	14.3
Cc1csc(=O)n1CCC(=O)OCC(=O)Nc1ccc(Cl)cn1	-4.4	1.5	100.2	-3.5	-2.6	-6.7
COC(=O)c1ccccc1N1C(=O)C2C(C1=O)C1C=CC2C12CC2 (centres undefined)	-0.5	0.0	57.4*	13.2	.	0.9
COc1cc(C2CC(c3cccs3)=NN2C(=O)CCl)ccc1OC(F)F (centres undefined)	61.0*	0.2	87.4	-6.6	-1.8	10.9
O=C(COC(=O)c1cccc(Cl)c1)NCCN1C(=O)CSC1=O	-13.0	.	96.0	14.1	15.6*	19.6
CCOc1ccc(CN2CCN(CC3=Cc4cccc(OC)c4OC3)CC2CCO)cc1 (centres undefined)	56.4*	0.0	94.7	-1.8	-4.9	3.7
COc1ccc(C2Nc3ccc4ccccc4c3-c3c2c(=O)oc2ccccc32)cc1 (centres undefined)	66.2*	0.5	106.9	4.4	-6.9	12.2
COc1ccccc1NC(=O)COC(=O)CNC(=O)c1ccc(OC)c(OC)c1	-9.1	-0.3	82.6	0.9	2.1	27.2
CC1(C)CC2CC(C)(CN2C(=O)c2ccc([N+](=O)[O-])cc2[N+](=O)[O-])C1 (centres undefined)	97.4*	-0.2	141.2	-4.2	-2.3	22.1
O=C(NCC(c1ccco1)N1CCCC1)c1ccccc1Sc1ccc(C(F)(F)F)cc1[N+](=O)[O-] (centres undefined)	55.8*	-0.2	105.4	5.8	-1.2	18.1
Cc1cc(NC(c2ccc(Cl)cc2)c2ccc3cccnc3c2O)no1 (centres undefined)	37.3	168.6*	132.8	13.2	-0.8	-93.1*
Cc1ccc(-n2nc3c(=O)n(CC(=O)NCc4ccccc4)nc(C)c3c2C)cc1	-6.1	89.4*	84.3	3.9	1.7	0.0
C/C(=C\C(=O)OCCCCCCCCC(=O)O)C[C@@H]1OC[C@H](C[C@@H]2O[C@H]2[C@@H](C)[C@H](C)O)[C@@H](O)[C@H]1O	-3.1	4.4	100.0	10.6	5.8	-172.6*
CC(=O)c1ccc(NC(=O)COc2ccccc2C(=O)Nc2ccccc2)cc1	7.2	0.4	106.5	-3.8	-3.8	4.1
Cn1nc2c(c1C(=O)N1CCCC(C(=O)c3cc(F)ccc3F)C1)CCCC2 (centres undefined)	-0.9	0.1	93.0	52.8*	-4.4	13.0
COc1ccc2c(c1)OC13CCCCC1C2C(C(=O)c1ccccc1)C(=O)N3 (centres undefined)	-2.3	0.1	106.2	-12.0	20.1*	21.2
CCOC(=O)c1[nH]cnc1N=Nc1c(O)ccc2ccccc12	17.2	37.8*	94.0	11.3	-1.4	20.7
COc1ccc2cc(C(=O)N(C)Cc3ccccc3)[nH]c2c1	-17.8	-11.7	117.2	-5.6	-1.8	14.1
CC(C)[C@H](NC(=O)c1c(F)cccc1F)C(=O)OCC(=O)NC(=O)NC1CCCC1	-7.6	0.0	96.7	5.1	2.7	-6.2
CC1CN(c2nc3ccccc3nc2SCC(=O)Nc2cccc(C(F)(F)F)c2)CC(C)O1 (centres undefined)	28.9	-0.5	100.0	-4.6	0.7	15.0
Cc1nn(-c2ccccn2)c2c1-c1nc(N3CCOCC3)ncc1CC2	17.2	0.1	92.0	10.6	0.1	-12.9
S=C(NC1CCCCC1)N1CCn2cccc2C1c1cccnc1 (centres undefined)	54.6*	-1.2	107.7	-1.8	-1.6	3.2
Cc1ccccc1OCc1nc(-c2cccnc2)no1	-7.1	3.2	108.8	1.6	0.2	-47.8
CCSc1nnc(-c2cc(Br)ccc2NC(C)=O)c(=O)[nH]1	-5.3	-0.1	105.0	-14.5	-3.8	5.0
SMILES	T cruzi repl	HIF act	Yeast superoxide	NRP1-CendR mod	V-ATPase pH	AI-2 QS mod
COc1ccc(C2CC(c3cccs3)=NN2C(=O)c2ccccc2)cc1OC (centres undefined)	-6.3	-2.1	89.7	4.2	0.1	7.8
CC(=O)NCCC(=O)Nc1cc(S(=O)(=O)N2CCCCC2)ccc1N1CCN(C)CC1	75.8*	-0.2	136.2	10.2	4.9	-0.2
CCNc1nc(N)nc(Oc2ccc(OCCOc3ccc(Cl)cc3Cl)nn2)n1	66.1*	-0.2	88.3	0.0	-3.6	13.6
CCOC(=O)[C@H]1[C@H]2COc3cc(OC)ccc3[C@@H]2N2C(=O)c3ccc(C)cc3NC(=O)[C@@]12C	.	.	.	-0.7	1.8	.
Cc1ccc(NC(=O)CCSc2nnc(C)s2)cc1	-10.5	0.3	94.9	-8.2	6.1	8.1
CN(c1ccccc1)S(=O)(=O)c1cccc(NC(=O)CN2CCCc3ccccc32)c1	19.8	0.5	93.8	-31.5	-1.0	16.9
CCCN(Cc1ccc(N(CC)CC)cc1)CC1CC1	43.7	0.0	104.4	-4.4	2.5	12.7
Cc1nnc(SCC(=O)N2CCc3ccccc32)s1	-1.5	-0.1	124.6	1.1	0.0	13.9
COc1ccc(C(=O)C2CCCN(Cc3cnc(N4CCCC4)s3)C2)cc1OC (centres undefined)	67.0*	-0.7	105.3	8.0	-6.9	27.9
COc1ccc(C(=O)N/C(=C\c2ccc3c(c2)OCO3)C(=O)NCCc2nc3ccccc3[nH]2)cc1	-7.9	0.1	110.8	-7.8	-0.4	3.8
Fc1cnc(N2CCOCC2)nc1N1CCOCC1	-21.1	-0.3	109.7	21.0*	-3.5	1.6
COc1cc(C(=O)OCC(=O)Nc2ccc(S(=O)(=O)N3CCCC3)cc2)cc(OC)c1OC	.	.	94.7	3.7	1.7	.
O=C(CN1CCN(c2cccc(Cl)c2)CC1)Nc1ccc([N+](=O)[O-])cc1C(=O)Nc1ccccc1F	64.9*	-0.2	98.6	0.0	-2.9	15.1
Cc1csc(NC(=O)Nc2ccc(Cl)cc2)n1	9.8	3.0	102.5	26.3*	-0.6	13.4
COc1ccc(NC(C)=O)cc1S(=O)(=O)Nc1ccc(C(=O)N2CCCC2)cc1	-11.1	-0.1	105.4	-4.5	2.7	10.0
c1ccc(CCCCc2ccncc2)cc1	.	.	.	3.5	4.3	.
CCN(CC)CC(O)c1ccc2ccc3ccc(O)cc3c2c1 (centres undefined)	.	.	.	1.5	-2.4	.
Cc1ccc(/C=C/C(=O)Nc2cc(S(=O)(=O)N3CCOCC3)ccc2N2CCOCC2)cc1	.	.	61.6*	10.4	9.4	.
CC(=O)Nc1ccc(S(=O)(=O)N2CCN=C2SCc2ccc(C)cc2)cc1	42.9	1.6	93.8	17.2	0.4	11.3
CCOC(=O)c1c(NC(=O)c2c(-c3ccccc3)noc2C)sc(C)c1-c1ccccc1	63.1*	-2.2	112.1	-10.6	2.5	11.7
CNC(=S)N1N=C(c2ccc(Br)cc2)CC1c1ccc(N(C)C)cc1 (centres undefined)	49.4	0.1	77.6	32.5*	1.4	16.9
